From ChEMBL document CHEMBL4020842, “Discovery of N1-(4-((7-Cyclopentyl-6-(dimethylcarbamoyl)-7 H-pyrrolo[2,3- d]pyrimidin-2-yl)amino)phenyl)- N8-hydroxyoctanediamide as a Novel Inhibitor Targeting Cyclin-dependent Kinase 4/9 (CDK4/9) and Histone Deacetlyase1 (HDAC1) against Malignant Cancer” (J Med Chem, 2018)
Converted amounts (≈) assume the structure as drawn. The source made the active and inactive calls. The calls are words filed in the database; no cut-off is given here.

Legend:
A549 [1] = test: Induction of apoptosis in human A549 cells assessed as late apoptotic cells at 10 uM after 48 hrs by annexin V-FITC/propidium iodide staining based flow cytometry (reference value: 0.88%); format: functional
[2] = molecular target: Cyclin-dependent kinase 1/cyclin B1 (Homo sapiens) (UniProt P06493+P14635); test: Inhibition of recombinant human full length C-terminal 6His-tagged CDK1/N-terminal GST-tagged Cyclin-B co-expressed in baculovirus infected sf21 cells at 1 uM using histone H1 substrate in presence of [gamma33P]ATP after 10 mins by scintillation counting method relative to control
Cyclin-dependent kinase 1/cyclin B1 (Homo sapiens), sequence (P06493 whole entry, looked up): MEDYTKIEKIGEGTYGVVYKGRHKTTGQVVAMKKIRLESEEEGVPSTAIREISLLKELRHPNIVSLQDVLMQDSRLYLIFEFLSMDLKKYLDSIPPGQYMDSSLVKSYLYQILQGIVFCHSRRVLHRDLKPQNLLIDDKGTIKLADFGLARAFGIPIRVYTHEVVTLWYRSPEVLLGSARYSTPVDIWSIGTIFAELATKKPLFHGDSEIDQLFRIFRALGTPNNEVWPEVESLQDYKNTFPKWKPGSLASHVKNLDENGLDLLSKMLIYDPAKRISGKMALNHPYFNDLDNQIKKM
Cyclin-dependent kinase 1/cyclin B1 (Homo sapiens), sequence (P14635 whole entry, looked up): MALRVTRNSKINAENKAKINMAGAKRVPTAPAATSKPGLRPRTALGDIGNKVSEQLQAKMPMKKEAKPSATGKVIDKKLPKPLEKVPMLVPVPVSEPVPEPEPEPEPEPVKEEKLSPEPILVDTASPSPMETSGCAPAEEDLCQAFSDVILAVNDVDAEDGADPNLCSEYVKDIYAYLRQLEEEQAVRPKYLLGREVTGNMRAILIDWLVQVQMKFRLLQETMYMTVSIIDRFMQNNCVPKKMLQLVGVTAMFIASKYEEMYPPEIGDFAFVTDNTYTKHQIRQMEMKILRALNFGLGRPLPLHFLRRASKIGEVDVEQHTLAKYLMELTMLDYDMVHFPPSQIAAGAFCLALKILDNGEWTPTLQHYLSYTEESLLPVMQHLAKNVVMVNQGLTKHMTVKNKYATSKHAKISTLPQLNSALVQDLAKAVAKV

[3] = Aqueous solubility in water at 1 mg using methanesulfonic acid formulation sonicated for 24 hrs and incubated under unstirred condition for 24 hrs by HPLC method; format: physicochemical
Histone deacetylase 1 [4] = molecular target: T1, Histone deacetylase 1 (Homo sapiens, UniProt Q13547); test: Inhibition of HDAC1 in human T47D cells assessed as increase in p53 phosphorylation at Ser15 residue at 1 to 5 uM after 48 hrs by Western blot method; format: cell-based
T1 sequence (Q13547 whole entry): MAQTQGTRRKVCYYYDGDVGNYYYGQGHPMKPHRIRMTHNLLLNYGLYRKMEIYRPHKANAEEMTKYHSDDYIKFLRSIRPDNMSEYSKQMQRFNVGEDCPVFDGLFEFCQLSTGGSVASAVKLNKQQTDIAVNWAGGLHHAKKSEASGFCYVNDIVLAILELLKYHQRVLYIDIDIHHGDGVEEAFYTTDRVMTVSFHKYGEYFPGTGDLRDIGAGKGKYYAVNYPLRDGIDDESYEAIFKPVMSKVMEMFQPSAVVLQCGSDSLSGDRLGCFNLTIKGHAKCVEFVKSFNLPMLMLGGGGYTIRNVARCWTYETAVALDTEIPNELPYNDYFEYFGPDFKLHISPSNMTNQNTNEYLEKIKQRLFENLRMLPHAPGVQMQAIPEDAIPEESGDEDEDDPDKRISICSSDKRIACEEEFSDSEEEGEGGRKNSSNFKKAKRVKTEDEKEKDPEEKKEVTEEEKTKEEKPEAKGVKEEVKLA

Hep 3B2 [5] = test: Induction of apoptosis in human Hep3B cells assessed as caspase-3 cleavage after 48 hrs by Western blot method; format: functional, cell-based
Method in brief: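 Cells were treated with or without compound and control for 48 h, then lysed. Bcl-2 and cleaved caspase 3 were assessed by Western blot.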

Hep 3B2 [6] = test: Induction of apoptosis in human Hep3B cells assessed as early apoptotic cells at 1 uM after 48 hrs by annexin V-FITC/propidium iodide staining based flow cytometry (reference value: 1.91%); format: functional
Hep 3B2 [7] = test: Induction of apoptosis in human Hep3B cells assessed as necrotic cells at 10 uM after 48 hrs by annexin V-FITC/propidium iodide staining based flow cytometry (reference value: 4.97%); format: functional
MDA-MB-231 [8] = test: Downregulation of Cyclin-D1 protein expression in human MDA-MB-231 cells after 48 hrs by Western blot method; format: functional, cell-based
Method in brief: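 Treated cells were lysed and CDK4 and cyclin D1 protein levels were assessed by Western blot.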

T47D [9] = test: Induction of apoptosis in human T47D cells assessed as live cells at 5 uM after 48 hrs by annexin V-FITC/propidium iodide staining based flow cytometry (reference value: 85.3%); format: functional
Hep 3B2 [10] = test: Induction of apoptosis in human Hep3B cells assessed as late apoptotic cells at 10 uM after 48 hrs by annexin V-FITC/propidium iodide staining based flow cytometry (reference value: 5.25%); format: functional
Mus musculus = test: Downregulation of phosphorylated Rb level in tumor of Balb/c mouse implanted with mouse Fluc-labeled 4T1 cells at 90 to 130 mg/kg, po administered via gavage daily for 18 days by immunohistochemical analysis; format: functional, organism-based
Method in brief: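 4T1 cells were labeled with firefly luciferase by lentiviral transduction and implanted orthotopically into the mammary fat pads of 6−8-week-old female BALB/c mice. Dosing by oral gavage began once tumors averaged 100 mm3, at 90 and 130 mg/kg. p-Rb in tumors was assessed by immunohistochemistry.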

NCI-H460 [11] = test: Cytotoxicity against human NCI-H460 cells assessed as reduction in cell viability after 72 hrs by CCK8 assay; format: functional, cell-based; conditions: NCI-H460, 72 h
HepG2 [12] = test: Cell cycle arrest in human HepG2 cells assessed as accumulation at G0/G1 phase at 625 nM after 24 hrs by propidium iodide staining based flow cytometry; format: functional
Method in brief: (§1)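 Cells were exposed for 24 h to a range of concentrations (625 nM, 2.5 and 10 µM), with DMSO vehicle as control. They were then stained with propidium iodide and analysed by flow cytometry to obtain the percentages of cells in G0/G1, S and G2 phases.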

T47D [13] = test: Cytotoxicity against human T47D cells assessed as reduction in cell viability after 72 hrs by CCK8 assay; format: functional, cell-based
[14] = Bioavailability in Sprague-Dawley rat at 20 mg/kg, ip administered as single dose by HPLC analysis; format: ADME, organism-based; conditions: in vivo
MDA-MB-231 [15] = test: Induction of apoptosis in human MDA-MB-231 cells assessed as necrotic cells at 5 uM after 48 hrs by annexin V-FITC/propidium iodide staining based flow cytometry (reference value: […]); format: functional
NCI-H460 [16] = test: Cell cycle arrest in human NCI-H460 cells assessed as decrease in S-phase at 625 nM after 24 hrs by propidium iodide staining based flow cytometry; format: functional; method in brief: as §1
MDA-MB-231 [17] = test: Induction of apoptosis in human MDA-MB-231 cells assessed as early apoptotic cells at 5 uM after 48 hrs by annexin V-FITC/propidium iodide staining based flow cytometry (reference value: 0.4%); format: functional
Rattus norvegicus = test: Apparent volume of distribution at steady state in Sprague-Dawley rat at 20 mg/kg, ip administered as single dose by HPLC analysis; format: ADME, organism-based; conditions: in vivo
HepG2 [18] = test: Induction of apoptosis in human HepG2 cells assessed as reduction in Bcl2 protein expression after 48 hrs by Western blot method; format: functional, cell-based
Method in brief: (§2)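 Cells were treated with or without test agent, alongside a control, for 48h. They were then lysed and analysed by Western blot for Bcl-2 protein and cleaved caspase 3.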

MDA-MB-231 [19] = test: Induction of apoptosis in human MDA-MB-231 cells assessed as live cells at 1 uM after 48 hrs by annexin V-FITC/propidium iodide staining based flow cytometry (reference value: 98.1%); format: functional
T47D [20] = test: Induction of apoptosis in human T47D cells assessed as early apoptotic cells at 5 uM after 48 hrs by annexin V-FITC/propidium iodide staining based flow cytometry (reference value: 7.7%); format: functional
MDA-MB-231 [21] = test: Induction of apoptosis in human MDA-MB-231 cells assessed as reduction in Bcl2 protein expression after 48 hrs by Western blot method; format: functional, cell-based; method in brief: as §2
NCI-H460 [22] = test: Induction of apoptosis in human NCI-H460 cells assessed as late apoptotic cells at 10 uM after 48 hrs by annexin V-FITC/propidium iodide staining based flow cytometry (reference value: 1.29%); format: functional
Hep 3B2 [23] = test: Induction of apoptosis in human Hep3B cells after 48 hrs by annexin V-FITC/propidium iodide staining based flow cytometry; format: functional, cell-based
NCI-H460 [24] = test: Induction of apoptosis in human NCI-H460 cells assessed as late apoptotic cells at 5 uM after 48 hrs by annexin V-FITC/propidium iodide staining based flow cytometry (reference value: 1.29%); format: functional
HepG2 [25] = test: Induction of apoptosis in human HepG2 cells assessed as live cells at 1 uM after 48 hrs by annexin V-FITC/propidium iodide staining based flow cytometry (reference value: 96.7%); format: functional
MDA-MB-231 [26] = test: Cell cycle arrest in human MDA-MB-231 cells assessed as accumulation at G2 phase at 2.5 to 10 uM after 24 hrs by propidium iodide staining based flow cytometry; format: functional; method in brief: as §1
Histone deacetylase 1 [27] = molecular target: T1, Histone deacetylase 1; test: Potency index, ratio of vorinostat IC50 to compound IC50 for HDAC1 (unknown origin)
NCI-H1299 = test: Cytotoxicity against human NCI-H1299 cells assessed as reduction in cell viability after 72 hrs by CCK8 assay; format: functional, cell-based; conditions: NCI-H1299, 72 h
A549 [28] = test: Induction of apoptosis in human A549 cells assessed as early apoptotic cells at 5 uM after 48 hrs by annexin V-FITC/propidium iodide staining based flow cytometry (reference value: 0.41%); format: functional
A549 [29] = test: Induction of apoptosis in human A549 cells assessed as live cells at 1 uM after 48 hrs by annexin V-FITC/propidium iodide staining based flow cytometry (reference value: 92.7%); format: functional

inhibition [2]: 55%
solubility at 24 h [3]: 526 µg/mL (≈ 982 µM)
inhibition (Histone deacetylase 1 [4]): Active
bioavailability [14]: 34.7%
Vdss(app) (Rattus norvegicus): 119.94 L/kg
Ratio IC50 (Histone deacetylase 1 [27]): > 10
Structure (SMILES): CN(C)C(=O)c1cc2cnc(Nc3ccc(NC(=O)CCCCCCC(=O)NO)cc3)nc2n1C1CCCC1
Activity (A549 [1]): 27.7%
Activity (Hep 3B2 [5]): Active
Activity (Hep 3B2 [6]): 3.82%
Activity (Hep 3B2 [7]): 3.02%
Activity (MDA-MB-231 [8]): Dose-dependent effect
Activity (T47D [9]): 76.5%
Activity (Hep 3B2 [10]): 15%
Activity (Mus musculus): Active
IC50 (NCI-H460 [11]): 3780 nM
Activity (HepG2 [12]): Active
IC50 (T47D [13]): 2590 nM
Activity (MDA-MB-231 [15]): 1.36%
Activity (NCI-H460 [16]): Active
Activity (MDA-MB-231 [17]): 2.57%
Activity (HepG2 [18]): Active
Activity (MDA-MB-231 [19]): 95.6%
Activity (T47D [20]): 14.1%
Activity (MDA-MB-231 [21]): Active
Activity (NCI-H460 [22]): 10.9%
Activity (Hep 3B2 [23]): Dose-dependent effect
Activity (NCI-H460 [24]): 5.38%
Activity (HepG2 [25]): 87.4%
Activity (MDA-MB-231 [26]): Active
IC50 (NCI-H1299): 1870 nM
Activity (A549 [28]): 2.41%
Activity (A549 [29]): 90.9%
